From ChEMBL document CHEMBL2176879, “Identification of HIV-1 inhibitors targeting the nucleocapsid protein” (J Med Chem, 2012) come the findings set out here.

The subject of data set [1] is Human immunodeficiency virus 1. In words: Antiviral activity against HIV1 NL4-3 infected in human HeLa cells assessed as drecrease of p24 antigen level after 2 days by CFAR. Format: functional, organism-based. To be noted: Human immunodeficiency virus 1, NL4-3, HeLa, 48 h. The method, boiled down: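 2×10^5 HeLa cells in Opti-MEM given increasing compound concentrations (1 % DMSO controls); after 2 days transiently transfected with 1 μg pNL4-3 plasmid by lipofection. Virus production quantified as p24, expressed relative to DMSO controls; three independent transfections, mean ± s.d.; EC50 derived.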

A short description of data set [2]: Inhibition of HIV1 NL4-3 N-terminal GST-tagged nucleocapsid protein interaction to FAM-labeled SL-2 DNA expressed in Escherichia coli BL21DE3 by fluorescence polarisation assay. On the set-up: species or system Human immunodeficiency virus 1. On the technique in general: In fluorescence polarisation assays a small probe gives low polarisation when free and higher when bound to something large.

The subject of data set [3] is Human immunodeficiency virus 1. As to the kind of experiment: Displacement of FAM-labeled SL-2 from HIV1 NL4-3 N-terminal GST-tagged nucleocapsid protein-FAM-labeled SL-2 complex expressed in Escherichia coli BL21DE3 by EMSA analysis. The method, boiled down: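 Pre-formed complex of GST-p2-NC with fluorescein-labeled SL-2 DNA (15 μM protein, 0.5 μM DNA in PBS, 10 nM ZnCl2) incubated with compound, resolved by native PAGE; free/bound probe quantified by fluorescence gel scanning.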
A general note: In EMSA bound probe runs differently from free probe, usually more slowly.

Data set [4] deals with Human immunodeficiency virus 1. As to the kind of experiment: Binding affinity to HIV1 NL4-3 N-terminal GST-tagged nucleocapsid protein expressed in Escherichia coli BL21DE3 by resonant waveguide grating-based SRU BIND assay. In short, it runs like this:
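GST-p2-NC (NL4-3, E. coli BL21DE3(pLysS), GSH-purified) immobilized at 5 μM on aldehyde-activated optical biosensor; compounds added at 25 μM in PBS, 1 % DMSO; peak wavelength shift followed over time at room temperature; stoichiometry from expected PWV using ligand/receptor MW ratio and target activity.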

The test system of data set [5] is Human immunodeficiency virus 1. As to the kind of experiment: Antiviral activity against HIV1 LAI infected in human CD4+ T cells assessed as reduction of p24 positive T cells at 200 nM treated 3 days before infection measured after 9 days by flow cytometry analysis. Conditions: Human immunodeficiency virus 1, LAI, T-cell. The class given is functional.
The subject of data set [6] is SUP-T1. As to the kind of experiment: Cytotoxicity against human SupT1 cells at 0.1 uM after 7 days by Trypan Blue dye exclusion analysis. The class given is cell-based. To be noted: sup-t1, 168 h. The method, boiled down:
(§1)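 SupT1 T cells in RPMI1640 with 10 % FBS, 2 mM L-glutamine, 0.1 mM NEAA, 1 mM sodium pyruvate, penicillin/streptomycin, at 37 °C and 5 % CO2. Compounds were dissolved in DMSO and incubated with the cells for several days. Viability was read as dead vs. viable cells by Trypan Blue dye exclusion, counted under a microscope.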

Data set [7] has as its system SUP-T1. As to the kind of experiment: Cytotoxicity against human SupT1 cells at 10 uM after 7 days by Trypan Blue dye exclusion analysis. The class given is cell-based. Conditions: sup-t1, 168 h.
The test system of data set [8] is SUP-T1. As to the kind of experiment: Cytotoxicity against human SupT1 cells at 0.1 to 1 uM after 7 days by Trypan Blue dye exclusion analysis. The class given is cell-based. Conditions: sup-t1, 168 h.
In data set [9] the test system is Human immunodeficiency virus 1. As to the kind of experiment: Binding affinity to HIV1 Gag protein assessed as change in melting temperature using SYPRO orange by differential scanning fluorimetry analysis. The method, boiled down:
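5 μM GST-Gag incubated with 5X SYPRO Orange and 5 μM compound in 5 mM HEPES pH 7.5, 150 mM NaCl; heated 35–94 °C at 1 °C/min. Tm from Boltzmann sigmoid fit; ΔTm of 2 °C taken as hit threshold.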
(In general: DSF heats the sample and reads unfolding from a dye or from intrinsic fluorescence.)

Data set [10] has as its system SUP-T1. In words: Cytotoxicity against human SupT1 cells at 1 uM by Trypan Blue dye exclusion analysis. Format: cell-based. To be noted: sup-t1, 1 µM. In short, it runs like this: as §1
For data set [11], the system named is SUP-T1. As to the kind of experiment: Cytotoxicity against human SupT1 cells at 30 uM after 6 days by Trypan Blue dye exclusion analysis. The class given is cell-based. To be noted: sup-t1, 144 h. In short, it runs like this:
as §1

Active and inactive are the calls of the source.

Usually EC50 stands for the concentration giving half of the maximal effect. A word on the Ki: it is a measure of affinity in units of concentration, obtained from inhibition or displacement. A high value points to lower affinity. One may read the inhibition as the relative decrease from the control value, in per cent. As usually defined, the ΔTm is the shift of the melting midpoint relative to a reference. With `CCOc1ccc(/C=C(\C)[N+](=O)[O-])cc1OC`, the EC50 in data set [1] stood at 320 nM. For the same molecule, the affinity in data set [2], expressed as Ki, was 14 nM. Further, the outcome in data set [3] and in data set [4] was Active. Moreover, in data set [5], the inhibition at 0.2 µM amounted to 50%. In addition, the Activity with SUP-T1 [6] was 0%; in the data set with SUP-T1 [7] it was more than 90%; with SUP-T1 [8] it was less than 3%. The ΔTm in data set [9] is 2.2 °C.
In data set [2], `O=C1ON=C(c2ccccc2)/C1=C/c1ccc2c(c1)OCO2` showed a Ki of 20 nM. The Activity in the data set on SUP-T1 [10] is more than 70%; in the data set on SUP-T1 [6], 0%; with SUP-T1 [7] it was more than 90%. Further, the outcome in data set [3] and in data set [4] was Active. In addition, the inhibition at 0.2 µM in data set [5] is 33%. The ΔTm in data set [9] is 6.3 °C.
For the molecule `O=C1NC(=S)S/C1=C\c1cc([N+](=O)[O-])ccc1Sc1ccc(C(F)(F)F)cn1`, the Ki in [2] worked out at 73 nM. In addition, the Activity is more than 70% in the data set on SUP-T1 [10], 0% in the data set with SUP-T1 [6] and more than 90% in the data set on SUP-T1 [7]. Also, the result in data set [3] and in data set [4] was Active. Further, the inhibition at 0.2 µM in data set [5] stood at 0%. In addition, the ΔTm in [9] worked out at 2.4 °C.
`C/C(=C\c1ccc2c(c1)OCO2)[N+](=O)[O-]`: the Ki in [2] is 22 nM. For the same molecule, the Activity is listed as more than 70% in the data set on SUP-T1 [10], 0% in the data set on SUP-T1 [6] and more than 90% in the data set on SUP-T1 [7]. For the same molecule, the outcome in data set [3] and in data set [4] was Active. Besides, the inhibition at 0.2 µM in data set [5] is 18%. Further, the ΔTm in [9] turned out to be 3.4 °C.
As to `COc1cccc(/C=C2\SC(=S)C(N)C2=O)c1OC` (configuration not stated), the EC50 in [1] is 3500 nM. This molecule also returned a Ki in data set [2] of 18 nM. In addition, the result in [3] and in data set [4] was Active. In data set [5], the inhibition at 0.2 µM was determined as 43%. Further, the Activity is more than 70% with SUP-T1 [11], 0% in the data set with SUP-T1 [6] and less than 3% in the data set with SUP-T1 [8]. Further, the ΔTm in data set [9] is 4.8 °C.
